This is an account of results in ChEMBL document CHEMBL4152263, “Novel anticancer hybrids from diazen-1-ium-1,2-diolate nitric oxide donor and ROS inducer plumbagin: Design, synthesis and biological evaluations” (Eur J Med Chem, 2018).

Common to all, as to assay type: functional
Test [1] has as its system MDA-MB-231. The test is described as follows: Cytotoxicity against human MDA-MB-231 cells assessed as growth inhibition at 40 uM after 48 hrs by MTT assay relative to control. Conditions: MDA-MB-231, 48 h, read-out: GI. A digest of the protocol:
(§1)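 Single-concentration MTT screen. Cells were seeded, allowed to adhere for 24 h, and exposed to compound for 48 h. MTT (5 mg/mL) was added for the last 4 h, then DMSO, with absorbance read at 570 nm. Result is inhibition rate (%) at the stated concentration; mean of three independent experiments.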
Background: Tetrazolium dyes change colour on reduction, which living cells bring about.

The test system of test [2] is A549. The test is described as follows: Cytotoxicity against human A549 cells assessed as growth inhibition at 40 uM after 48 hrs by MTT assay relative to control. The note with it: A549, 48 h, read-out: GI. A digest of the protocol:
as §1

Test [3] relates to HepG2. The test is described as follows: Cytotoxicity against human HepG2 cells assessed as growth inhibition at 40 uM after 48 hrs by MTT assay relative to control. Conditions: HepG2, 48 h, read-out: GI. A digest of the protocol:
as §1

With `CC1=C(CCC(=O)O)C(=O)c2c(O)cccc2C1=O`, the inhibition of growth at 40 µM in test [1] came out at 8.7%; in test [2], 12.3%; in test [3] it was 25.3%.
